Measurements as given in ChEMBL document CHEMBL3108666, “Cytotoxic and protein kinase inhibiting nakijiquinones and nakijiquinols from the sponge Dactylospongia metachromia” (J Nat Prod, 2014).
Active and inactive are the calls of the source. The calls are words filed in the database; no cut-off is given here.

Tests used:
[1] = molecular target: T1, Vascular endothelial growth factor receptor 2 (Homo sapiens, UniProt P35968); experiment: Inhibition of recombinant VEGFR2 (unknown origin) using poly(Glu,Tyr)4:1 as substrate assessed as incorporation of [gamma-33P]-ATP into substrate at 10 uM by radiometric assay
Outline: (§1)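 Radiometric 33PanQinase format: recombinant kinase incubated with [γ-33P]ATP plus unlabeled ATP and kinase substrate; substrate-incorporated label measured by FlashPlate counting; compounds screened at 10 μM each across a 16-kinase panel.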

[2] = molecular target: T2, Proto-oncogene tyrosine-protein kinase Src (Homo sapiens, UniProt P12931); experiment: Inhibition of recombinant SRC (unknown origin) using casein as substrate assessed as incorporation of [gamma-33P]-ATP into substrate at 10 uM by radiometric assay; outline: as §1
[3] = molecular target: T3, Insulin-like growth factor 1 receptor (Homo sapiens, UniProt P08069); experiment: Inhibition of recombinant IGF1R (unknown origin) using Poly (Glu,Tyr) 4:1 as substrate assessed as incorporation of [gamma-33P]-ATP into substrate at 10 uM by radiometric assay; outline: as §1
Focal adhesion kinase 1 [4] = molecular target: T4, Focal adhesion kinase 1 (Homo sapiens, UniProt Q05397); experiment: Inhibition of recombinant FAK (unknown origin) assessed as incorporation of [gamma-33P]-ATP into substrate at 10 uM by radiometric assay; outline: as §1
[5] = molecular target: T5, ALK tyrosine kinase receptor (Homo sapiens, UniProt Q9UM73); experiment: Inhibition of recombinant ALK (unknown origin) assessed as incorporation of [gamma-33P]-ATP into substrate at 10 uM by radiometric assay; outline: as §1
L5178Y = experiment: Cytotoxicity against mouse L5178Y cells assessed as growth inhibition by MTT assay; format: functional, cell-based
Outline: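 L5178Y mouse lymphoma cells; MTT microculture tetrazolium read-out, compared with untreated controls; media with 0.1% EGMME-DMSO as negative control; three independent experiments, each in triplicate.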

[6] = molecular target: T1, Vascular endothelial growth factor receptor 2; experiment: Inhibition of recombinant VEGFR2 (unknown origin) using poly(Glu,Tyr)4:1 as substrate assessed as incorporation of [gamma-33P]-ATP into substrate by radiometric assay; outline: as §1
[7] = molecular target: T2, Proto-oncogene tyrosine-protein kinase Src; experiment: Inhibition of recombinant SRC (unknown origin) using casein as substrate assessed as incorporation of [gamma-33P]-ATP into substrate by radiometric assay
[8] = molecular target: Serine/threonine-protein kinase N1 (Homo sapiens, UniProt Q16512); experiment: Inhibition of recombinant PRK1 (unknown origin) using casein as substrate assessed as incorporation of [gamma-33P]-ATP into substrate by radiometric assay; outline: as §1
[9] = molecular target: Serine/threonine-protein kinase PLK1 (Homo sapiens, UniProt P53350); experiment: Inhibition of recombinant PLK1 (unknown origin) using casein as substrate assessed as incorporation of [gamma-33P]-ATP into substrate by radiometric assay
[10] = molecular target: Serine/threonine-protein kinase pim-1 (Homo sapiens, UniProt P11309); experiment: Inhibition of recombinant PIM1 (unknown origin) assessed as incorporation of [gamma-33P]-ATP into substrate by radiometric assay; outline: as §1
[11] = molecular target: Serine/threonine-protein kinase Nek6 (Homo sapiens, UniProt Q9HC98); experiment: Inhibition of recombinant NEK6 (unknown origin) assessed as incorporation of [gamma-33P]-ATP into substrate by radiometric assay; outline: as §1
[12] = molecular target: T6, Serine/threonine-protein kinase Nek2 (Homo sapiens, UniProt P51955); experiment: Inhibition of recombinant NEK2 (unknown origin) assessed as incorporation of [gamma-33P]-ATP into substrate by radiometric assay
T6 sequence (P51955 whole entry): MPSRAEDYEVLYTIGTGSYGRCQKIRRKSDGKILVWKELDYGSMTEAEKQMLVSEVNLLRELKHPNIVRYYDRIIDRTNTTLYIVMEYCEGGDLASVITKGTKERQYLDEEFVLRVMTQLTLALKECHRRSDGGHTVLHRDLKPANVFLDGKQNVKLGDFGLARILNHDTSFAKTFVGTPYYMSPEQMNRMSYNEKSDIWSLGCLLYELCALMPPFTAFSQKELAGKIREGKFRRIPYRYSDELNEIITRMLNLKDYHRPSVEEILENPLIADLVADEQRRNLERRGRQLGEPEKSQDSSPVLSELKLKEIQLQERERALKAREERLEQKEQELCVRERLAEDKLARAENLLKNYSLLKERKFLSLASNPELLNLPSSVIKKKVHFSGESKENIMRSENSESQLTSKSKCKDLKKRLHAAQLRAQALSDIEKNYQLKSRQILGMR

[13] = molecular target: Hepatocyte growth factor receptor (Homo sapiens, UniProt P08581); experiment: Inhibition of wild type MET (unknown origin) assessed as incorporation of [gamma-33P]-ATP into substrate by radiometric assay
[14] = molecular target: Dual specificity mitogen-activated protein kinase kinase 1 (Homo sapiens, UniProt Q02750); experiment: Inhibition of wild type MEK1 (unknown origin) assessed as incorporation of [gamma-33P]-ATP into substrate by radiometric assay
[15] = molecular target: T3, Insulin-like growth factor 1 receptor; experiment: Inhibition of recombinant IGF1R (unknown origin) using Poly (Glu,Tyr) 4:1 as substrate assessed as incorporation of [gamma-33P]-ATP into substrate by radiometric assay
Focal adhesion kinase 1 [16] = molecular target: T4, Focal adhesion kinase 1; experiment: Inhibition of recombinant FAK (unknown origin) assessed as incorporation of [gamma-33P]-ATP into substrate by radiometric assay; outline: as §1
Target sequence in this assay (Q05397 whole entry): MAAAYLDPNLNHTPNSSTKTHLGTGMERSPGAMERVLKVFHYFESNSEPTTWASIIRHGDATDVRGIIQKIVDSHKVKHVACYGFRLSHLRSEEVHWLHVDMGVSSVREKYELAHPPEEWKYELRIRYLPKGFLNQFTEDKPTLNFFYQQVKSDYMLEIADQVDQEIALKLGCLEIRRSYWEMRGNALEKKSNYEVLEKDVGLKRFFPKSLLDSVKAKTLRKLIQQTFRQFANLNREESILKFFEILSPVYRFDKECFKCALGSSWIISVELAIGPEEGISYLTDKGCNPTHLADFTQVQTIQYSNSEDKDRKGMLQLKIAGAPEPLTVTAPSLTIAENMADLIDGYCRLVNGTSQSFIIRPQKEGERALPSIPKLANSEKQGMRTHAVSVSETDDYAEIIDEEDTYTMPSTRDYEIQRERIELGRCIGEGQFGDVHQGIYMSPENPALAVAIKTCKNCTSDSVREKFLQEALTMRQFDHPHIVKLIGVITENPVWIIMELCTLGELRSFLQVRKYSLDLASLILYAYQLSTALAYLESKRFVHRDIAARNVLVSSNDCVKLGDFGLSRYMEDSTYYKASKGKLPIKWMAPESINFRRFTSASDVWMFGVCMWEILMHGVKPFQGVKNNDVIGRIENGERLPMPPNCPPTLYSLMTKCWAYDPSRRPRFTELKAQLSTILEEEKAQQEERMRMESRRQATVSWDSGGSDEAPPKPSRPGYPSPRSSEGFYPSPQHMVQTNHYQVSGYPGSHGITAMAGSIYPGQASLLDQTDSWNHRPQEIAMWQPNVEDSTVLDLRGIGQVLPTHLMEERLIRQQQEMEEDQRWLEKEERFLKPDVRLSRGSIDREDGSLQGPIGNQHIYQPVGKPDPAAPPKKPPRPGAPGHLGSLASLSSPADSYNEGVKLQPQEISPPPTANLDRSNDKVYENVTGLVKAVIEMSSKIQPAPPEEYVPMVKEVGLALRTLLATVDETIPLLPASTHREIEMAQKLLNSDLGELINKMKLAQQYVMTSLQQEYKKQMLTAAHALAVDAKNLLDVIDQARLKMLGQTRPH

[17] = molecular target: T7, Tyrosine-protein kinase receptor UFO (Homo sapiens, UniProt P30530); experiment: Inhibition of recombinant AXL (unknown origin) assessed as incorporation of [gamma-33P]-ATP into substrate by radiometric assay
T7 sequence (P30530 whole entry): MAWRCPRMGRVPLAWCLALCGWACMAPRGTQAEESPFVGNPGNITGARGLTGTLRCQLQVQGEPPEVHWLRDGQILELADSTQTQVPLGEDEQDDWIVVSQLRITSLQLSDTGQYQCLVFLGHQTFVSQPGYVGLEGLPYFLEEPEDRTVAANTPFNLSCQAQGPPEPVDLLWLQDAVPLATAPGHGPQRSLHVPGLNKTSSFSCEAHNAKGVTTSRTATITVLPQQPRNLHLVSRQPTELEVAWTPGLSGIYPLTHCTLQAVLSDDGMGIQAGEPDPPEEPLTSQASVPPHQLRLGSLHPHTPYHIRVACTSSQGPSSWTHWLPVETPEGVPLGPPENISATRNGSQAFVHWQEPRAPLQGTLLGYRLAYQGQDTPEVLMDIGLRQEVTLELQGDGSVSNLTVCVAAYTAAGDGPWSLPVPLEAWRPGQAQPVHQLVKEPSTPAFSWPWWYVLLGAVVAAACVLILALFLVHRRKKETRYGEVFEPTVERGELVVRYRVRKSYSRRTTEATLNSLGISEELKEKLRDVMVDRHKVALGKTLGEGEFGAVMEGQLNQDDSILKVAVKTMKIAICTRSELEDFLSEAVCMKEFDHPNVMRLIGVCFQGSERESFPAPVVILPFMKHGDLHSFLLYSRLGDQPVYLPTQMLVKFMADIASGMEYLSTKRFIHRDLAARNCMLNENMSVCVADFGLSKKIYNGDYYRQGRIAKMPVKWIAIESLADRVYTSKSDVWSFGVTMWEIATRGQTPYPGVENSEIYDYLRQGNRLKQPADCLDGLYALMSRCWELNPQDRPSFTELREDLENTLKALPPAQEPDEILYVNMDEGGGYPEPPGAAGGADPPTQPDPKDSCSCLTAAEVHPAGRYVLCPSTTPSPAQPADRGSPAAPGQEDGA

Aurora kinase B = Aurora kinase B (Homo sapiens, UniProt Q96GD4); experiment: Inhibition of recombinant aurora kinase B (unknown origin) using tetra(LRRWSLG) as substrate assessed as incorporation of [gamma-33P]-ATP into substrate by radiometric assay
[18] = molecular target: T8, NUAK family SNF1-like kinase 1 (Homo sapiens, UniProt O60285); experiment: Inhibition of recombinant ARK5 (unknown origin) assessed as incorporation of [gamma-33P]-ATP into substrate by radiometric assay; outline: as §1
T8 sequence (O60285 whole entry): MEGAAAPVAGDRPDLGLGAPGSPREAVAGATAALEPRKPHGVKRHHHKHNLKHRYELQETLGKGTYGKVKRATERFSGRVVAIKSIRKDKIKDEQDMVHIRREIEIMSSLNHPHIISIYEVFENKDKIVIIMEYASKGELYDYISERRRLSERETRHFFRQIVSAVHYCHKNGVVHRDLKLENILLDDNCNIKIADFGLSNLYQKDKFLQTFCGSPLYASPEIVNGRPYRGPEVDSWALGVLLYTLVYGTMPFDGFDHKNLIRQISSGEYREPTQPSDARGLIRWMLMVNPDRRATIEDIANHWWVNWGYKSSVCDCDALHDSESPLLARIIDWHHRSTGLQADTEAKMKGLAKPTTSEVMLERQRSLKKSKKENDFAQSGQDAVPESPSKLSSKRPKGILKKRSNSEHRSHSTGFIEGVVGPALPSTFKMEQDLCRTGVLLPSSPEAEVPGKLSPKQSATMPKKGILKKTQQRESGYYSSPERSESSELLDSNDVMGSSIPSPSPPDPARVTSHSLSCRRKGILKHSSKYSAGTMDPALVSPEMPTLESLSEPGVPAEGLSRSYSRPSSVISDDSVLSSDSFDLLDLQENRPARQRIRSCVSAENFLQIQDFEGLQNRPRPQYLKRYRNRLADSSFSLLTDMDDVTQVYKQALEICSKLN

[19] = molecular target: T5, ALK tyrosine kinase receptor; experiment: Inhibition of recombinant ALK (unknown origin) assessed as incorporation of [gamma-33P]-ATP into substrate by radiometric assay
Target sequence in this assay (Q9UM73 whole entry): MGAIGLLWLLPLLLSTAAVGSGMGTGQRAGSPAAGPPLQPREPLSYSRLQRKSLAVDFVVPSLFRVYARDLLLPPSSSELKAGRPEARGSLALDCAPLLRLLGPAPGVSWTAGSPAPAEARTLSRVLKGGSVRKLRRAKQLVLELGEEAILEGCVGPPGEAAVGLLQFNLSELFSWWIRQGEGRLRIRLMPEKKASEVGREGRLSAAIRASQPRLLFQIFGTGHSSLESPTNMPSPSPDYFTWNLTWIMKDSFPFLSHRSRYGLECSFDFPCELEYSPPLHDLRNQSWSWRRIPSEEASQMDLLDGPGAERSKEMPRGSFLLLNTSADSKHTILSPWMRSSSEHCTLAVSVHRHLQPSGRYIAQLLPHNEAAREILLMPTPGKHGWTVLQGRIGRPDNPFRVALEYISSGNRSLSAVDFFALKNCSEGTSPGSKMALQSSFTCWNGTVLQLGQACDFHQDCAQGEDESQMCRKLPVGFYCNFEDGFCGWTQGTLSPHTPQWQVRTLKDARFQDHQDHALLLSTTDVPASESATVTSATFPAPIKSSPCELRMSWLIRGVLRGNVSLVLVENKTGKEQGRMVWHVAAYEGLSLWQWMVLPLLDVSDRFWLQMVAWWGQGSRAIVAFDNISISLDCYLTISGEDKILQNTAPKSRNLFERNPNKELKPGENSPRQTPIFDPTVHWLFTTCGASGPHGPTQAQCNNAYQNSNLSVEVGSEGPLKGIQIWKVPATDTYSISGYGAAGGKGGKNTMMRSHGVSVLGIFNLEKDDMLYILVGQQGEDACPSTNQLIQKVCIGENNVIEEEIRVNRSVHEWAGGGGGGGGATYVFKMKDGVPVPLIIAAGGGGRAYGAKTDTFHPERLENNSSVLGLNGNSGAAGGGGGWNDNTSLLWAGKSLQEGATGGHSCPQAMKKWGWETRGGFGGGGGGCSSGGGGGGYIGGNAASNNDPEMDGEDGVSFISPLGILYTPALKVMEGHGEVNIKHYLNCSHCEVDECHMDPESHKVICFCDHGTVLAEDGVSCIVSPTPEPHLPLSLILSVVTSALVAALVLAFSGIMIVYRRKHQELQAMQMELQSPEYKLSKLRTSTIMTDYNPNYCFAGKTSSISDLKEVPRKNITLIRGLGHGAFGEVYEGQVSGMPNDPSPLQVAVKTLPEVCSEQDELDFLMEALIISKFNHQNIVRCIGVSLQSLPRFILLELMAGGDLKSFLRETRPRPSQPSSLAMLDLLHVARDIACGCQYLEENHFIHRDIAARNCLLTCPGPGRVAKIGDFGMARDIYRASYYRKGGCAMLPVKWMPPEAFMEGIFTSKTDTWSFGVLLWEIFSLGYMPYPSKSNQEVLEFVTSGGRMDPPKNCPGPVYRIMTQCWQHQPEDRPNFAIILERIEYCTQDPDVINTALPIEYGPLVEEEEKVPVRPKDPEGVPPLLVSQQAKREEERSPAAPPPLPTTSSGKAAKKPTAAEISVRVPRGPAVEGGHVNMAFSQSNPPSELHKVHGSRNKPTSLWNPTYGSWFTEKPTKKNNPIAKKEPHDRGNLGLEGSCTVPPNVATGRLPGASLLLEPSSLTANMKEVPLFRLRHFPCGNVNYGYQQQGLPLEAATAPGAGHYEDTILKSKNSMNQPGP

[20] = molecular target: RAC-alpha serine/threonine-protein kinase (Homo sapiens, UniProt P31749); experiment: Inhibition of recombinant AKT1 (unknown origin) using GSK3 (14 to 27) as substrate assessed as incorporation of [gamma-33P]-ATP into substrate by radiometric assay; outline: as §1

Hepatocyte growth factor receptor, sequence (P08581 whole entry): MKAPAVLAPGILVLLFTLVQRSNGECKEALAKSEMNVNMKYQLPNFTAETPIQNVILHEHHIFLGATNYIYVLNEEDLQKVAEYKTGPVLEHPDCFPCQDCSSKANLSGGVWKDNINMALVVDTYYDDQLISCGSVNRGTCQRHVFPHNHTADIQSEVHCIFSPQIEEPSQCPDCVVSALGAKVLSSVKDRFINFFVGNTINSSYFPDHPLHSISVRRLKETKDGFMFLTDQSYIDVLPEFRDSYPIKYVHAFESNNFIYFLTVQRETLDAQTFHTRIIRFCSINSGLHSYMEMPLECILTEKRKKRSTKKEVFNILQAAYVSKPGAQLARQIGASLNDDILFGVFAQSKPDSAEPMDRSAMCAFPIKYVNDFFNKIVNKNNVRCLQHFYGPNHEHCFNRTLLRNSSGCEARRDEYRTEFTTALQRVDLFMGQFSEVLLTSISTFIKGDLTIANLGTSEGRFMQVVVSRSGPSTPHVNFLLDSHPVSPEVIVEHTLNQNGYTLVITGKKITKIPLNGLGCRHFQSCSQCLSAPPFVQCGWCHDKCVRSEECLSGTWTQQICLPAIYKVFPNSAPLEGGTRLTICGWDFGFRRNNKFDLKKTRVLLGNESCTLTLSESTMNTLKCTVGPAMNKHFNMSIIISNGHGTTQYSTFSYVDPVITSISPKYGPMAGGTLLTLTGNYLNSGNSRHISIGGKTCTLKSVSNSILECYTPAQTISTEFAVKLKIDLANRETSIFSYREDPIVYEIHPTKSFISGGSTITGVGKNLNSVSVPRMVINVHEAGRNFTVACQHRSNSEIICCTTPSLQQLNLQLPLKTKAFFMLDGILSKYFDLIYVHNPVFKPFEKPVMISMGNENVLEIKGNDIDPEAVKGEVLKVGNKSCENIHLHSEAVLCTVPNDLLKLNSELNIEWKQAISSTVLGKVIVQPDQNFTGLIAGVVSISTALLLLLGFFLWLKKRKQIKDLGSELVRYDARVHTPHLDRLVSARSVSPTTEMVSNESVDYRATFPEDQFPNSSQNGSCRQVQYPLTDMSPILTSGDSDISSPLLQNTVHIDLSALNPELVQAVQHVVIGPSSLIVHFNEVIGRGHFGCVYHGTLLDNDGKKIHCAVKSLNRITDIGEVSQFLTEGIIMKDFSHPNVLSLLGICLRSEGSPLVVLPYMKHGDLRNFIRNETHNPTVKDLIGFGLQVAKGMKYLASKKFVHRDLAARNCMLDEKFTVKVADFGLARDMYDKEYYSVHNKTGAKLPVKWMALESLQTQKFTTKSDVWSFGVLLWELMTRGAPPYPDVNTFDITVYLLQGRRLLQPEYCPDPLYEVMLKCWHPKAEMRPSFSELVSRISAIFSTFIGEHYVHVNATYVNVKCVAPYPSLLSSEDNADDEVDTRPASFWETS
Serine/threonine-protein kinase Nek6, sequence (Q9HC98 whole entry): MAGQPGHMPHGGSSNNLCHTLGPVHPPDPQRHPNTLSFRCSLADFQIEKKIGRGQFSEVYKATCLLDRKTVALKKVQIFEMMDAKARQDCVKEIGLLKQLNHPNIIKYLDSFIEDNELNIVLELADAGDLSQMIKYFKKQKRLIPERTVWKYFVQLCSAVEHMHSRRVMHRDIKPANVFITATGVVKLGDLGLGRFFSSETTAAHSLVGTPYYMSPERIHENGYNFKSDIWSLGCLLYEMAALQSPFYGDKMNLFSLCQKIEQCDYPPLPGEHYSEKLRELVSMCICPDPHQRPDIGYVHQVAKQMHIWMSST
Serine/threonine-protein kinase PLK1, sequence (P53350 whole entry): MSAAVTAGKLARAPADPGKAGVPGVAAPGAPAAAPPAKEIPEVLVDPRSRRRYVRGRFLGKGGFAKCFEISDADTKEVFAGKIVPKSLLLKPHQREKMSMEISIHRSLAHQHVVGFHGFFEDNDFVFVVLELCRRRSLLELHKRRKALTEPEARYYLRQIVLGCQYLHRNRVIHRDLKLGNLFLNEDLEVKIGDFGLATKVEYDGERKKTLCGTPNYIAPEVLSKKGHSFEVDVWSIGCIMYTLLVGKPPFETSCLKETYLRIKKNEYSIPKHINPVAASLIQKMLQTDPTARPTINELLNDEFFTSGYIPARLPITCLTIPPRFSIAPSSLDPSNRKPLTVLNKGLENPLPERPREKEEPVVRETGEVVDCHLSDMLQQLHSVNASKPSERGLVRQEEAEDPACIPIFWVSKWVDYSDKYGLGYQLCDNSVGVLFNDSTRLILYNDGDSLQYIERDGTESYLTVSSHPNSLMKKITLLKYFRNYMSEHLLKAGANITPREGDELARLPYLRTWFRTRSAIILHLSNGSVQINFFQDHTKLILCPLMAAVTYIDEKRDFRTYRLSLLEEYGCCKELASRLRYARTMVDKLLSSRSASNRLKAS

SMILES	inhibition [1]	inhibition [2]	inhibition [3]	inhibition (Focal adhesion kinase 1 [4])	inhibition [5]	IC50 (L5178Y)	IC50 [6]	IC50 [7]	IC50 [8]	IC50 [9]	IC50 [10]	IC50 [11]	IC50 [12]	IC50 [13]	IC50 [14]	IC50 [15]	IC50 (Focal adhesion kinase 1 [16])	IC50 [17]	IC50 (Aurora kinase B)	IC50 [18]	other results
CC1=CCC[C@H]2[C@](C)(CC3=C(O)C(=O)C=C(NCCc4c[nH]c5ccccc45)C3=O)[C@@H](C)CC[C@@]12C	Active	Active	Active	Active	Active	3.7 µM															
COC(=O)c1cc(O)c(O)c(C[C@]2(C)[C@@H](C)CC[C@@]3(C)C(C)=CCC[C@@H]23)c1						> 10 µM	4.81 µM	8.62 µM	> 100 µM	21.7 µM	20.3 µM	7.72 µM	14.7 µM	3.12 µM	> 100 µM	11.8 µM	4.56 µM	13.1 µM	3.89 µM	29.4 µM	IC50 [19]: 2.19 µM; IC50 [20]: 48.4 µM
CSCCCNC1=CC(=O)C(O)=C(C[C@]2(C)[C@@H](C)CC[C@@]3(C)C(C)=CCC[C@@H]23)C1=O	Active	Active	Active	Active	Active	1.8 µM															
CC1=CCC[C@H]2[C@](C)(CC3=C(O)C(=O)C=C(NCCc4ccc(O)cc4)C3=O)[C@@H](C)CC[C@@]12C	Active	Active	Active	Active	Active	1.7 µM															
COc1cc2nc(C)oc2c(C[C@]2(C)[C@@H](C)CC[C@@]3(C)C(C)=CCC[C@@H]23)c1O						> 10 µM	3.66 µM	19.7 µM	> 100 µM	> 100 µM	> 100 µM	> 100 µM	> 100 µM	> 100 µM	> 100 µM	3.31 µM	7.78 µM	14.7 µM	> 100 µM	> 100 µM	IC50 [19]: 3.38 µM; IC50 [20]: > 100 µM
CC1=CCC[C@H]2[C@](C)(CC3=C(O)C(=O)C=C(NCCc4ccccc4)C3=O)[C@@H](C)CC[C@@]12C	Active	Active	Active	Active	Active	1.1 µM															
CC1=CCC[C@H]2[C@](C)(CC3=C(O)C(=O)C=C(NCCC(C)C)C3=O)[C@@H](C)CC[C@@]12C						1.3 µM	2.22 µM	2.2 µM	> 100 µM	100 µM	62.6 µM	90.8 µM	29.9 µM	40.3 µM	> 100 µM	1.94 µM	3.03 µM	> 100 µM	61 µM	> 100 µM	IC50 [19]: 0.97 µM; IC50 [20]: 73.2 µM
CC1=CCC[C@H]2[C@](C)(Cc3c4oc(C)nc4cc4nc(C)oc34)[C@@H](C)CC[C@@]12C			Active	Active	Active	> 10 µM															
